An excerpt weighted towards active compounds, which were near 4.7% of everything screened.
RGS4 inh: inhibitors of human RGS4; P49798; HEK293 M3R/RGS4 inducible, Fluo-4 calcium flux; stronger effect = higher value; triggered by carbachol at its EC20; B-score at 10 µM; 310,000 compounds, 0.45% hits;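 active means B-score, a plate-corrected calcium signal, over three deviations above library mean, with baseline fluorescence within five deviations of library mean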;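 further: RGS4 expression induced by doxycycline in cells with stable M3 receptor; B-score is computed from the integrated fluorescence ratio over baseline after carbachol; higher B-score means a larger calcium signal and so more RGS4 inhibition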
MrgX1 PAM: human MrgX1 positive allosteric modulation, primary screen; Q96LB2; MrgX1-HEK293, Fluo-4 calcium flux, FDSS; stronger effect = higher value; B-score at 10 µM; 310,000 compounds, 0.63% hits;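 active means plate-corrected calcium response at least 3 library SD above typical, normal starting fluorescence, not activating the receptor alone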;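 further: compound read alongside a low EC10 to EC30 dose of BAM8-22 agonist; peak minus trough fluorescence over baseline measured at the second addition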
KCC2 mod: KCC2 (human) Cl- transport modulation; Q9H2X9; KCC2 cells, thallium flux FluoZin-2 fluorescence; B-score of Tl+ flux slope (higher = more flux/activation; lower = inhibition) at 10 µM; 190,000 compounds, 2.2% hits; AID 1456;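 active means thallium flux slope and its plate-corrected score both differing from the plate sample mean at a set confidence after two filtering rounds, in either direction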;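 further: slope of fluorescence scaled to starting intensity during 10 to 20 s after thallium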
RGS4 pot: RGS4 potentiation or activation; B-score at 10 µM; 310,000 compounds, 0.92% hits; AID 463111; HEK293 M3R/inducible RGS4, carbachol calcium flux Fluo4; stronger effect = lower value;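 active means B-score of the integrated calcium signal more than 4 SD below the library mean, with starting fluorescence not abnormally high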;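 further: negative B-score means reduced calcium response which marks RGS4 activation or potentiation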
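Detection: kinetic calcium fluorescence imaging with Fluo4-AM dye, 2 µM / Material: HEK293 cells with stable M3R and inducible RGS4 / Schedule: recording 10 s baseline at 1 Hz, 100 s post-agonist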
MrgX1 agonist: activates human MrgX1 receptor signaling; Q96LB2; MrgX1-HEK293 cells, Fluo-4 calcium fluorescence, agonist mode; stronger effect = higher value; B-score at 10 µM; 310,000 compounds, 0.44% hits; AID 588627;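 active means calcium response B-score plate-corrected fluorescence ratio at least 3 library SD, with starting fluorescence B-score inside 5 SD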
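Material: MrgX1-expressing HEK293 cells; input: 15,000 cells per well; doses: test compound given as first of three sequential additions; schedule: overnight plating before 1 h dye loading; technique: Fluo-4 NW calcium-flux fluorescence, kinetic read; evaluation: baseline-normalised fluorescence change ratio, B-scored; control set: plate-wise positive and negative controls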
MrgX1 antag: blocks BAM8-22 activation of human MrgX1 receptor; 310,000 compounds, 1.3% hits; MRGX1-HEK293 calcium flux, Fluo-4, BAM8-22 antagonism; stronger effect = lower value; Q96LB2; B-score at 10 µM;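 active means calcium-response B-score plate-corrected more than 3 library SD below zero, starting fluorescence within 5 deviations, no agonist response on first addition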;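 further: peak minus trough fluorescence over baseline after final BAM8-22 challenge near maximal dose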
Active calls of the source: *; i = inactive; nt = no result given.

SMILES	RGS4 inh	MrgX1 PAM	KCC2 mod	RGS4 pot	MrgX1 agonist	MrgX1 antag
Cc1cccc(-c2cc(C(=O)Nc3ccc4c(c3)OCCO4)c3ccccc3n2)c1	i	i	0.011	-7.2*	i	i
CCN(CC)CCN1c2ccccc2Sc2ccccc21	i	i	nt	-7.1*	i	i
C=CC(=O)N(CCC)C(c1ccccc1)c1ccccc1OC (centres undefined)	i	i	nt	i	i	i
COC(=O)c1cc(S(=O)(=O)Nc2cc(OC)cc(OC)c2)c[nH]1	i	i	nt	i	i	i
COc1ccc(OC)c(NC(=O)c2nnn(Cc3ccccc3C)c2N)c1	i	i	-0.43	i	i	i
CC(C)CC(=O)Nc1ccccc1-c1nnn(CC(=O)N2CCc3ccccc3C2)n1	i	i	-3.8*	i	i	i
Cc1ccc(C(=O)OCC(=O)NC2CCCC2)cc1	i	i	nt	i	i	i
CCNC(=S)N/N=C1\C(=O)c2cccc3cccc1c23	i	i	24*	i	i	i
O=C(/C=C/c1ccco1)Nc1ccc2c(c1)OCO2	i	i	0.032	i	i	i
BrC(/C=C\c1ccccc1)=N/Nc1nc(N2CCOCC2)nc(N2CCOCC2)n1	i	i	-1.6	i	i	-8*
COc1cc(/C=C/C(=O)NCC2CCCCC2)cc(OC)c1OC	i	i	nt	i	i	i
CCc1nn(C(CC)C(=O)NCCCN2CC(C)CC(C)C2)c(=O)c2cc3oc(C)cc3n12 (centres undefined)	i	i	nt	i	i	i
S=c1[nH]nc(-c2cc3ccccc3o2)n1Cc1ccccc1	i	i	28*	i	i	i
CCOC(=O)C1=C(COC(=O)/C=C/c2ccccc2Cl)NC(=O)NC1C (centres undefined)	i	8.5*	nt	i	i	i
O=C(Nc1cccc(-c2csc(-c3ccccc3)n2)c1)c1cccs1	i	i	nt	-7.1*	i	i
CN(C(=S)NC(=O)CCCOc1ccc(Cl)cc1Cl)c1ccccc1	i	i	39*	i	i	i
O=C(COc1ccc(Br)cc1Br)NC(=S)N1CCCc2ccccc21	i	i	11*	i	i	i
N#CCSc1n[nH]c2nc3c(c(=O)n12)C1(CCCC1)Cc1ccccc1-3	i	i	-3.5*	i	i	i
C=CCn1c(=O)/c(=C/c2ccc(O)cc2)s/c1=C(/C#N)c1nnc2n1CCCCC2	nt	i	nt	nt	36*	i
O=C(O)c1cc(-c2ccc(Cl)cc2)n(-c2ccc(F)cc2)n1	i	i	nt	i	i	i
COc1ccc(C(=O)Oc2cccc(Nc3ncnc4ccccc34)c2)cc1OC	i	i	-2.7	i	i	i
Cc1ccc(S(=O)(=O)N2CCC(=O)N(C(COCc3ccc(C(F)(F)F)cc3)Cc3ccccc3)CC2)cc1 (centres undefined)	i	i	1.7	-7.3*	i	i
N#C/C(=C/c1ccc(N2CCCCCC2)o1)c1cccc(F)c1	i	i	-0.59	i	i	i
CCCCC(=O)N(c1ccc(C(=O)O)cc1)c1nc(-c2ccc(Cl)cc2)c(CC)s1	i	i	-1.8	-7.4*	i	i
Cc1nnc(SCC(=O)NC(C)(C)C)n1NCc1cccc(Br)c1	i	i	nt	i	i	i
SMILES	RGS4 inh	MrgX1 PAM	KCC2 mod	RGS4 pot	MrgX1 agonist	MrgX1 antag
COc1ccc(CNC(=O)C(=O)NCC2OCCN2S(=O)(=O)c2ccccc2)cc1 (centres undefined)	i	i	nt	i	i	i
N#Cc1nc(-c2ccco2)oc1NCCCN1CCOCC1	i	i	0.89	i	i	i
C#CCOCCOCCOCCNc1nc(N2CCN(C(=O)CCCCCCCCCCNC(=O)Cn3cc(CCCCCN)nn3)CC2)nc(N2CCN(C(=O)CCCCCCCCCCNC(=O)Cn3cc(C[C@@H](C)O)nn3)CC2)n1	nt	i	nt	nt	i	-8.3*
CCOC(=O)CCC(=O)Nc1ccc(S(=O)(=O)Nc2cc(OC)nc(OC)n2)cc1	i	i	nt	i	i	i
O=C(N/N=C/C1CC=CCC1)c1ccc(O)cc1O (centres undefined)	i	i	0.19	i	i	i
CC1=NN(C(=O)COc2cc(C)ccc2C(C)C)C(O)(c2ccccc2)C1 (centres undefined)	i	8*	-1.2	i	i	i
Cc1noc(C)c1COc1ccc(C(=O)Nc2cccnc2)cc1	i	nt	-0.44	-7.4*	nt	nt
CCOC(=O)C1CCCN(C(c2ccccn2)c2c(C)[nH]c3ccccc23)C1 (centres undefined)	i	i	0.29	-8.4*	i	i
C/C(=N\Nc1cc(C(F)(F)F)ccc1Cl)c1ccncc1	i	i	nt	-7.6*	i	i
C/C(=N\NC(N)=O)c1ccc(Cl)s1	i	i	-0.86	i	i	i
CCOc1cc(N2CCOCC2)c(OCC)cc1NC(=O)CN1C(=O)NC(C)(C2CC2)C1=O (centres undefined)	i	i	-0.57	i	i	-4.7*
Cc1ccc(Cn2c(C(C)Nc3nc(-c4ccc(Cl)c([N+](=O)[O-])c4)cs3)nc3cc(C(F)(F)F)ccc32)cc1 (centres undefined)	i	i	nt	i	i	i
CCS(=O)(=O)C1=NN2C(=N)/C(=C\c3ccc(OC(=O)c4ccco4)c(OC)c3)C(=O)N=C2S1	i	i	nt	i	i	i
COc1ccccc1NC(=O)CSc1nc(=O)n(CCN2CCOCC2)c2c1CCC2	i	i	nt	i	i	i
C=CCNC(=O)C(C#N)c1nc2ccccc2nc1N1CCCCCC1 (centres undefined)	i	7.7*	nt	i	i	i
O=[N+]([O-])c1cc(Br)c2nsnc2c1N1CCOCC1	i	i	nt	i	59*	i
COc1cc(/C=N/NC(N)=O)ccc1OC(=O)c1cccs1	i	9.5*	-0.89	i	i	i
Cn1c(NCC2CCCO2)nc2c1c(=O)n(Cc1ccccc1)c(=O)n2C (centres undefined)	i	i	nt	i	i	i
Cc1ccccc1OCC(=O)Nc1ccc(N2CCN(C)CC2)c(Cl)c1	i	i	nt	-7.9*	i	i
COc1ccc(NC(=O)COC(=O)c2ccc(O)cc2)c([N+](=O)[O-])c1	i	i	0.53	i	i	-5.5*
Cc1ccc(C2C=C(c3ccccc3)Nc3ncnn32)cc1 (centres undefined)	i	7.8*	nt	i	i	i
Nc1nc(NCC2CCCO2)nc(Nc2ccc(Cl)cc2)c1[N+](=O)[O-] (centres undefined)	i	6.8*	1	i	i	i

Screening results (PubChem BioAssay)
